Measured values published in ChEMBL document CHEMBL3877264, “Quinolidene-rhodanine conjugates: Facile synthesis and biological evaluation” (Eur J Med Chem, 2017).
≈ marks a conversion by molar mass, not a printed value.

Columns and labels:
[1] = test system: Mycobacterium tuberculosis; test: Growth inhibition of Mycobacterium bovis BCG ATCC 35743 at dormant stage at 50 ug/ml measured after 12 days by nitrate reductase dye based two fold dilution method relative to control; assay type: functional; details: BCG str. ATCC 35743, 288 h, read-out: GI
Procedure, shortened: (§1)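 M. bovis BCG was grown in Dubos medium and assayed in Mycobacterium pheli minimal medium (pH 6.6), with compounds from DMSO stocks. Incubation lasted 8 days for active and 12 days for dormant cultures. Viability was read by nitrate reductase at 540 nm against cell-free blanks, with vehicle set as 100% growth. Primary screen was at 30, 10 and 3 µg/ml, in triplicate, mean ± SD. MIC was taken from dose-response curves.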

[2] = test system: Mycobacterium tuberculosis; test: Growth inhibition of Mycobacterium bovis BCG ATCC 35743 at dormant stage at 0.78 ug/ml measured after 12 days by nitrate reductase dye based two fold dilution method relative to control; assay type: functional; details: BCG str. ATCC 35743, 288 h, read-out: GI; procedure, shortened: as §1
[3] = Cytotoxicity against […]-differentiated human THP1 cells assessed as growth inhibition at 100 ug/ml measured after 48 hrs by MTT assay relative to control; assay type: toxicity, cell-based, THP-1; details: read-out: GI
Procedure, shortened: (§2)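 MTT assay with 48 h compound exposure. THP-1 macrophages made by 24 h PMA treatment. Each concentration tested in triplicate in one experiment. % cytotoxicity = (control−test)/(control−blank)×100, with control = cells + DMSO and blank = medium without cells. IC50 from % survival versus concentration plots.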

[4] = Selectivity index, ratio of GI50 for human A549 cells to MIC for Mycobacterium tuberculosis H37Ra ATCC 25177 at dormant stage; assay type: toxicity, cell-based; details: read-out: Selectivity Index
Procedure, shortened: (§3)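 SI is the cell-line GI50 divided by the dormant-stage mycobacterial MIC. […] THP-1 macrophages were PMA-differentiated for 24 h.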

[5] = Selectivity index, ratio of GI50 for HUVEC to MIC for Mycobacterium bovis BCG ATCC 35743 at dormant stage; details: pooled result: one value given for 6 cell lines, strains, targets or settings; procedure, shortened: as §3
[6] = test system: Mycobacterium tuberculosis; test: Growth inhibition of Mycobacterium bovis BCG ATCC 35743 at active stage at 12.5 ug/ml measured after 8 days by nitrate reductase dye based two fold dilution method relative to control; assay type: functional; details: BCG str. ATCC 35743, 192 h, read-out: GI
[7] = test system: Mycobacterium tuberculosis; test: Growth inhibition of Mycobacterium tuberculosis H37Ra ATCC 25177 at active stage at 0.78 ug/ml measured after 8 days by XTT dye based two fold dilution method relative to control; assay type: functional; details: H37Ra ATCC 25177, 192 h, read-out: GI
Procedure, shortened: (§4)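 MTB H37Ra was grown in Dubos medium, then exposed in Mycobacterium pheli minimal medium (pH 6.6) to compounds dissolved in DMSO. The assay ended on day 8 (active) or day 12 (dormant). Viable cells were measured by XTT reduction menadione assay at 470 nm, blank-corrected, relative to vehicle control. Triplicates were expressed as mean ± SD. MIC came from dose-response curves.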

[8] = Cytotoxicity against human PANC1 cells assessed as growth inhibition at 100 ug/ml measured after 48 hrs by MTT assay relative to control; assay type: toxicity, cell-based, PANC-1; details: read-out: GI
[9] = Selectivity index, ratio of GI50 for human HeLa cells to MIC for Mycobacterium tuberculosis H37Ra ATCC 25177 at dormant stage; assay type: toxicity, cell-based; details: read-out: Selectivity Index; procedure, shortened: as §3
[10] = test system: Mycobacterium tuberculosis; test: Growth inhibition of Mycobacterium bovis BCG ATCC 35743 at active stage at 1.56 ug/ml measured after 8 days by nitrate reductase dye based two fold dilution method relative to control; assay type: functional; details: BCG str. ATCC 35743, 192 h, read-out: GI; procedure, shortened: as §1
[11] = test system: Mycobacterium tuberculosis; test: Growth inhibition of Mycobacterium bovis BCG ATCC 35743 at dormant stage measured after 12 days by nitrate reductase dye based two fold dilution method; assay type: functional; details: BCG str. ATCC 35743, 288 h; procedure, shortened: as §1
[12] = test system: Mycobacterium tuberculosis; test: Growth inhibition of Mycobacterium tuberculosis H37Ra ATCC 25177 at active stage at 25 ug/ml measured after 8 days by XTT dye based two fold dilution method relative to control; assay type: functional; details: H37Ra ATCC 25177, 192 h, read-out: GI; procedure, shortened: as §4
[13] = Selectivity index, ratio of GI50 for human PANC1 cells to MIC for Mycobacterium tuberculosis H37Ra ATCC 25177 at dormant stage; assay type: toxicity, cell-based, PANC-1; details: read-out: Selectivity Index; procedure, shortened: as §3
[14] = Cytotoxicity against human THP1 cells measured after 48 hrs by MTT assay; assay type: toxicity, cell-based, THP-1; procedure, shortened: as §2
[15] = test system: Mycobacterium tuberculosis; test: Growth inhibition of Mycobacterium tuberculosis H37Ra ATCC 25177 at active stage at 12.5 ug/ml measured after 8 days by XTT dye based two fold dilution method relative to control; assay type: functional; details: H37Ra ATCC 25177, 192 h, read-out: GI
[16] = test system: Mycobacterium tuberculosis; test: Growth inhibition of Mycobacterium bovis BCG ATCC 35743 at dormant stage at 6.25 ug/ml measured after 12 days by nitrate reductase dye based two fold dilution method relative to control; assay type: functional; details: BCG str. ATCC 35743, 288 h, read-out: GI; procedure, shortened: as §1
[17] = test system: Mycobacterium tuberculosis; test: Growth inhibition of Mycobacterium bovis BCG ATCC 35743 at dormant stage at 12.5 ug/ml measured after 12 days by nitrate reductase dye based two fold dilution method relative to control; assay type: functional; details: BCG str. ATCC 35743, 288 h, read-out: GI
Staphylococcus aureus [18] = test: Growth inhibition of Staphylococcus aureus NCIM 2010 at 30 ug/ml measured after 12 hrs relative to control; assay type: functional; details: NCIM 2010, 12 h, read-out: GI
Procedure, shortened: (§5)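 Bacteria grown in LB at 37 °C and 180 rpm to OD 1. Compounds added to wells, then 0.1% inoculum of 1 OD culture (620 nm). Growth read as OD at 620 nm after 8 h for gram-negative and after 12 h for gram-positive strains.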

[19] = test system: Mycobacterium tuberculosis; test: Growth inhibition of Mycobacterium tuberculosis H37Ra ATCC 25177 at dormant stage at 0.78 ug/ml measured after 12 days by XTT dye based two fold dilution method relative to control; assay type: functional; details: H37Ra ATCC 25177, 288 h, read-out: GI; procedure, shortened: as §4
Bacillus subtilis [20] = test: Growth inhibition of Bacillus subtilis NCIM 2079 at 30 ug/ml measured after 12 hrs relative to control; assay type: functional; details: NCIM 2079, 12 h, read-out: GI; procedure, shortened: as §5
[21] = Cytotoxicity against human A549 cells assessed as growth inhibition at 100 ug/ml measured after 48 hrs by MTT assay relative to control; assay type: toxicity, cell-based; details: read-out: GI
Bacillus subtilis [22] = test: Growth inhibition of Bacillus subtilis NCIM 2079 at 10 ug/ml measured after 12 hrs relative to control; assay type: functional; details: NCIM 2079, 12 h, read-out: GI; procedure, shortened: as §5
Escherichia coli = test: Antibacterial activity against Escherichia coli NCIM 2688 measured after 8 hrs; assay type: functional; details: NCIM 2688, 8 h; procedure, shortened: as §5
[23] = Cytotoxicity against primary HUVEC assessed as growth inhibition at 100 ug/ml measured after 48 hrs by MTT assay relative to control; assay type: toxicity, cell-based; details: human, read-out: GI
Staphylococcus aureus [24] = test: Growth inhibition of Staphylococcus aureus NCIM 2010 at 3 ug/ml measured after 12 hrs relative to control; assay type: functional; details: NCIM 2010, 12 h, read-out: GI; procedure, shortened: as §5
[25] = test system: Mycobacterium tuberculosis; test: Growth inhibition of Mycobacterium tuberculosis H37Ra ATCC 25177 at active stage at 50 ug/ml measured after 8 days by XTT dye based two fold dilution method relative to control; assay type: functional; details: H37Ra ATCC 25177, 192 h, read-out: GI; procedure, shortened: as §4
[26] = Cytotoxicity against […]-differentiated human THP1 cells measured after 48 hrs by MTT assay; assay type: toxicity, cell-based, THP-1; procedure, shortened: as §2
[27] = Cytotoxicity against human A549 cells measured after 48 hrs by MTT assay; assay type: toxicity, cell-based
[28] = test system: Mycobacterium tuberculosis; test: Growth inhibition of Mycobacterium tuberculosis H37Ra ATCC 25177 at dormant stage at 3.13 ug/ml measured after 12 days by XTT dye based two fold dilution method relative to control; assay type: functional; details: H37Ra ATCC 25177, 288 h, read-out: GI; procedure, shortened: as §4
[29] = Cytotoxicity against human HeLa cells measured after 48 hrs by MTT assay; assay type: toxicity, cell-based

SMILES | inhibition of growth at 50 µg/mL [1] | inhibition of growth at 0.78 µg/mL [2] | inhibition at 48 h, 100 ug/ml [3] | Selectivity Index [5] | inhibition of growth at 12.5 µg/mL [6] | inhibition of growth at 0.78 µg/mL [7] | inhibition at 48 h, 100 ug/ml [8] | inhibition of growth at 1.56 µg/mL [10] | inhibition of growth at 25 µg/mL [12] | GI50 at 48 h [14] | inhibition of growth at 12.5 µg/mL [15] | inhibition of growth at 6.25 µg/mL [16] | inhibition of growth at 12.5 µg/mL [17] | inhibition of growth at 30 µg/mL (Staphylococcus aureus [18]) | inhibition of growth at 0.78 µg/mL [19] | inhibition of growth at 30 µg/mL (Bacillus subtilis [20]) | inhibition at 48 h, 100 ug/ml [21] | inhibition of growth at 10 µg/mL (Bacillus subtilis [22]) | MIC (Escherichia coli) | inhibition at 48 h, 100 ug/ml [23] | also measured
O=C1NC(=S)S/C1=C\c1cc2cc(Cl)ccc2nc1Cl | 101% | -9.1% | 29.1% | 43.7 | 99.5% | 24.1% | 25.2% | 86.2% | 100% | > 100 µg/mL | 99.3% | 101% | 100% | 101% | -27.1% | 101% | 26.9% | 92.5% | 2.44 µg/mL (≈ 7.15 µM) | 25.9% | selectivity ratio [4]: 15.6; selectivity ratio [9]: 15.6; IC50 [11]: 1.3 µg/mL (≈ 3.81 µM); IC90 [11]: 2.2 µg/mL (≈ 6.45 µM); selectivity ratio [13]: 15.6; inhibition of growth at 3 µg/mL (Staphylococcus aureus [24]): 101%; inhibition of growth at 50 µg/mL [25]: 97.5%; GI50 at 48 h [26]: > 100 µg/mL; GI50 at 48 h [27]: > 100 µg/mL; inhibition of growth at 3.13 µg/mL [28]: 42.4%; GI50 at 48 h [29]: > 100 µg/mL
COc1ccc2cc(/C=C3\SC(=S)NC3=O)c(Cl)nc2c1 | 100% | -50.5% | 31.3% | 60.2 | 98.9% | 16.8% | 29.8% | -36.6% | 109% | > 100 µg/mL | 83.1% | 94% | 98.8% | -23.5% | -29.8% | 8.36% | 27.6% | -8.32% | > 30 µg/mL | 25.4% | inhibition of growth at 3 µg/mL (Staphylococcus aureus [24]): 9.19%; inhibition of growth at 50 µg/mL [25]: 102%; GI50 at 48 h [26]: > 100 µg/mL; GI50 at 48 h [27]: > 100 µg/mL; inhibition of growth at 3.13 µg/mL [28]: 36.4%; GI50 at 48 h [29]: > 100 µg/mL
